Screening data: PubChem BioAssay, Johns Hopkins Ion Channel Center
KCNQ1 block: inhibitors of human KCNQ1 channel, primary screen, cell-based, thallium flux, high-throughput; Potassium voltage-gated channel subfamily KQT member 1 (Homo sapiens), P51787; CHO-K1 KCNQ1, FluxOR thallium flux fluorescence; active compounds read high; B-score at 10 µM; 310,000 tested, 1.3% active; AID 2642, 2010;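 active = compounds whose thallium flux B-score, printed positive for inhibition, exceeds three library SD while starting fluorescence stays within three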;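 note: channel opened by potassium depolarization with thallium stimulus after 20 min compound exposure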
Target sequence (P51787 whole entry, looked up): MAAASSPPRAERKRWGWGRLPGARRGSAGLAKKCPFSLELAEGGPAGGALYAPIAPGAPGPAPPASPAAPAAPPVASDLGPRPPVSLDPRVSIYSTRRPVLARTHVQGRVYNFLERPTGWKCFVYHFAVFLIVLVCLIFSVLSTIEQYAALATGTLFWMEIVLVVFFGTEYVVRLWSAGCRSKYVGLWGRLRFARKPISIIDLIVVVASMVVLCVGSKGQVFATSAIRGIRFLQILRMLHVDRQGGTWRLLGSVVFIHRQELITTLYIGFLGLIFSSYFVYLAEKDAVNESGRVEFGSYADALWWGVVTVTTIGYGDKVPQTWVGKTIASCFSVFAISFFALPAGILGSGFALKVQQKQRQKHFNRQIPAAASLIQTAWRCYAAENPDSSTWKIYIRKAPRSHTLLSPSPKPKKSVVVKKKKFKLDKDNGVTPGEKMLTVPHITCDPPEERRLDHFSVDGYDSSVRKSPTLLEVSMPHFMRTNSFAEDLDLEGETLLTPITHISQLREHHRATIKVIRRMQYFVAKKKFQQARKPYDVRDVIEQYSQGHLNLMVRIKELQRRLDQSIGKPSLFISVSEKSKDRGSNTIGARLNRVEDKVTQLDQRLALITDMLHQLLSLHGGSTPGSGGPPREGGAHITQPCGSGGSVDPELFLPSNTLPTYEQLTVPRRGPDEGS
KCNK3 block: human KCNK3 channel inhibitors, primary screen, CHO cells, FluxOR thallium flux, B-score. Potassium channel subfamily K member 3 (Homo sapiens), O14649. 340,000 tested, 0.84% active. FluxOR fluorescence; active compounds read low. B-score at 10 µM;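 active = B-score under library mean minus 4 SD, starting fluorescence ratio at most library mean plus 5 SD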;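 note: more negative B-score means stronger inhibition of thallium flux through KCNK3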
hERG rescue: hERG rescue from dofetilide block, primary screen, cell-based, CHO-hERG, FluxOR thallium flux, dofetilide IC70. Voltage-gated inwardly rectifying potassium channel KCNH2 (Homo sapiens), Q12809. dofetilide IC70 present. activation (rescue from dofetilide block), less the hit threshold, % at 10 µM. 310,000 tested, 0.51% active. AID 1511, 2009;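 active = activation above the mean of controls blocked by dofetilide plus 5 SD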;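 note: thallium influx through hERG after potassium depolarization seen as dye fluorescence rise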
Kir21 inh: inhibitors of mouse Kir2.1 inward-rectifier potassium channel | HEK293-Kir2.1, FluxOR thallium flux fluorescence; active compounds read low | B-score at 10 µM | 310,000 tested, 0.85% active;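 active = fluorescence ratio B-score at or below minus 3 SD of library scores, with starting-brightness B-score within 2 SD, cut at about -4.2 in these data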;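 note: channel flux triggered by added potassium and thallium sulfate stimulus; B-score of peak minus minimum fluorescence over baseline after thallium stimulus; more negative B-score means stronger Kir2.1 block with less thallium influx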
KCNK9 block: KCNK9 potassium channel inhibitors, primary screen, HEK293 cells, thallium flux; B-score at 10 µM; 310,000 tested, 1.2% active; AID 488922, 2010; Potassium channel subfamily K member 9 (Homo sapiens), Q9NPC2; FluxOR thallium flux fluorescence; active compounds read low;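 active = ratio B-score over 3 SD below the library mean, with starting fluorescence within 5 SD of its mean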;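 note: negative B-score means less thallium flux so channel inhibition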
KCNQ1 act: potentiators or activators of KCNQ1 channel, primary screen, cell-based, thallium flux, high-throughput; Potassium voltage-gated channel subfamily KQT member 1 (Homo sapiens), P51787; CHO-K1 KCNQ1, thallium flux FluxOR fluorescence; active compounds read high; B-score at 10 µM; 310,000 tested, 0.35% active; AID 2648, 2010;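 active = fluorescence ratio B-score, a plate-corrected score, at least three library SD, with initial intensity B-score within 5 SD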
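Schedule – 37 °C overnight plating, 90-min dark dye load, 20-min compound pretreatment · System – stable KCNQ1 CHO-K1 line · Probe or stimulus – thallium- and potassium-containing depolarizing buffer · Measured by – kinetic FluxOR fluorescence, 10 s baseline plus 110 s post-stimulus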
The depositor's hits bear a star; i = inactive; nt = no result shown; ! = a repeat was not active. The list is not random: actives were taken first. Their share in the collection is about 3.8%.

SMILES	KCNQ1 block	KCNK3 block	hERG rescue	Kir21 inh	KCNK9 block	KCNQ1 act
COC(=O)C1=C(C)N(Cc2ccccc2)C(=NCCCCO)N[C@H]1c1ccccc1	i	nt	-3.8	-4.56*	i	i
Cc1ccc(CNCC(O)(c2ccc(F)cc2)c2ccc(F)cc2)cc1	i	i	-15.5	-4.13	i	i
COC(=O)c1cc2c(-c3ccccc3)cc3ccccn3c-2c1C(=O)OC	i	-8.91*	-6.2	-0.28	i	i
O=C(CSc1nnc(-c2ccco2)n1-c1ccccc1Cl)Nc1cccc(C(=O)O)c1	i	i	-2.7	1.26	i	i
CN1C(=O)c2cccc3c(N(C)C)ccc(c23)C1=O	6*	i	-16.4	-2.66	i	i
COc1ccc(C(=O)NC(C)CCc2ccccc2)cc1 (configuration not stated)	i	i	-1.7	1.48	i	i
CN(C)CCCN(C(=O)c1cc(-c2cccs2)nc2ccccc12)c1nc2c(F)cccc2s1	6*	i	-28.7	0.16	i	i
O=C(Nc1cccc(-c2cccc(Cl)c2)c1)C1CCN(Cc2ccc(CO)o2)CC1	i	i	-31.1	-6.14*	i	i
COc1ccc(C2=NS(=O)(=O)N(C)C(C(=O)N3CCc4ccccc4C3)=C2)cc1OC	i	i	-7.9	1.73	i	i
Cc1cccn2c(=O)c3cc(C#N)c(=NC(=O)c4ccccc4)n(Cc4ccco4)c3nc12	i	-9.08*!	-21.6	-0.07	-7.26*	i
CCOc1ccccc1CNS(=O)(=O)c1ccc2[nH]c(=O)sc2c1	i	i	-7.2	-5.18*	i	i
C=CCOc1cccc(C2/C(=C(\O)c3ccc4c(c3)OCCO4)C(=O)C(=O)N2CCN2CCOCC2)c1 (configuration not stated)	i	i	-9.1	0.14	i	i
CC(C)OCCCn1c(=NC(=O)c2ccncc2)c(C#N)cc2c(=O)n3ccccc3nc21	i	i	-21.0	-0.29	i	i
O=C(CSCc1ccc(Cl)cc1)NN=C1CCCCCC1	i	i	0.2	-2.94	i	i
COC(=O)c1ccccc1NC(=O)c1ccc(COc2ccccc2)o1	nt	-10.3*	nt	nt	nt	nt
NC(=O)c1cc([N+](=O)[O-])ccc1NCc1ccc(C(=O)O)cc1	nt	i	nt	nt	nt	nt
CC(=O)Nc1cccc(-c2nnc(-c3ccccc3)o2)c1	i	i	-13.6	-1.22	i	i
COc1ccc(C(=O)N2CCNC(=O)C2)cc1S(=O)(=O)Nc1ccc(Br)cc1	nt	i	nt	nt	nt	nt
O=C(Nc1cccc(S(=O)(=O)NC2=NCCC2)c1)c1ccccc1OC(F)F	i	i	-3.0	0	i	i
Oc1ccc(Oc2ccc(Oc3ccc(O)cc3)cc2)cc1	13*	i	-8.7	0.31	-6.91*	i
CCN1CCN(CCNC(=O)c2ccc3c(c2)N(Cc2ccc(F)cc2)C(=O)/C(=C/c2ccccc2)S3)CC1	10*	i	-27.9	0.88	i	i
CCOc1cc(N2CCOCC2)c(OCC)cc1NC(=O)CN1C(=O)C2CC=CCC2C1=O (configuration not stated)	i	i	7.2*	1.72	i	i
O=C(/C=C/c1ccc(Cl)cc1)c1cccnc1	i	i	-11.6	-7.93*	i	i
O=[N+]([O-])c1cccc(COc2ccccc2CN2CCOCC2)c1	nt	i	nt	nt	nt	nt
S=c1[nH]c2ccc(Cl)cc2s1	i	i	52.5*	0.39	i	69*
SMILES	KCNQ1 block	KCNK3 block	hERG rescue	Kir21 inh	KCNK9 block	KCNQ1 act
CC(C)(C)[C@@H]1CCC(=O)N(CC[C@H](Sc2ccccc2)c2ccccc2)CC1	6*	i	-3.8	-0.96	i	i
Cc1noc(C)c1CSc1nnc2scc(-c3ccccc3)n12	i	i	-6.9	-5.22*	i	i
COc1ccc(NC(=O)/C(=C/c2ccc(OC(C)=O)c(OC)c2)NC(C)=O)cc1	i	i	-2.8	0.77	i	88*
O=C(NCc1ccco1)c1sc(=S)n2c1[nH]c(=O)c1ccccc12	7*	i	-8.8	0.77	i	i
O=C(Nc1nccs1)c1cc(-c2ccccc2)nc2ccccc12	i	i	-14.3	0.83	-6.74*	i
COc1ccc(CN(Cc2cccn2C)S(=O)(=O)c2ccc(F)cc2)cc1	i	i	-2.1	1.43	-6.85*	i
OCCNCc1cccc(OCc2ccc(Cl)cc2)c1	i	i	-12.5	-8.71*	i	i
CNC(=O)/C(C#N)=C/c1cccc(Oc2ccccc2)c1	i	i	-13.2	-5.09*	i	i
CN(CC(=O)Nc1ccc(F)c(F)c1F)C(=O)C1CCN(C(=O)Nc2ccccc2)CC1	i	i	-7.7	-1.05	i	i
Cc1ccc(S(=O)(=O)CC(O)COc2ccc(F)cc2Cl)c(C)c1 (configuration not stated)	i	i	-6.3	-6.11*	i	i
Cc1ccc(OCCSc2nc(NC(C)C)nc(NC(C)C)n2)cc1	6*	i	-15.9	0.18	i	i
O=C(Nc1ccccc1F)Nc1ccc([N+](=O)[O-])cc1Cl	8*	i	-11.4	-1.29	i	i
CCC(C)(C)n1nnnc1C(c1ccccc1F)N1CCN(C(=O)c2ccco2)CC1 (configuration not stated)	i	i	-2.7	-0.76	i	i
Cc1ccc(NC(=O)Nc2ccc3c(c2)CCC3)cc1	i	i	-10.9	-0.4	i	i
CCN(CC)c1nc(C(F)(F)F)nc2c1nnn2Cc1ccccc1	6*	i	-6.1	-0.96	i	i
CC(=O)c1c(O)c(C)c(O)c2c1OC1=CC(=O)C(C(C)=O)C(=O)[C@@]12C (some centres not stated)	7*	i	-17.8	-1.24	i	i
Cc1ccc(NC(=O)CN(C)C(=O)COc2ccc(C(=O)c3ccc(F)cc3)cc2)cc1	i	i	-14.1	-2.59	i	i
CC(CNC(=O)COc1ccccc1)OC(=O)Nc1ccc(Cl)c(Cl)c1 (configuration not stated)	i	i	-22.7	1.45	i	9*
O=C(CSc1ccc([N+](=O)[O-])cn1)Nc1ccccc1N1CCOCC1	i	i	-9.6	-4.58*	i	i
Cc1c(C(=O)Nc2ccc3c(c2)OCCO3)sc2ncnc(N3CCCCC3C)c12 (configuration not stated)	i	i	-16.0	0.73	i	i
CCCC1(c2ccsc2)NC(=O)NC1=O (configuration not stated)	nt	i	nt	nt	nt	nt
Cc1cc(C2=NNC(=NC3CC3)SC2)c(C)n1-c1c(C)n(C)n(-c2ccccc2)c1=O	i	i	-12.2	-0.8	i	i
